Assay results from the M2OR odorant receptor database.

How the values were obtained:
Conditions in all cases: stereoisomer not certain
O52I2 I74L = system: O52I2 I74L
How it was run: (§1)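 Values were gathered from published papers (main text and supplementary material), with extra details requested from the original authors when needed, and checked for typos and inconsistencies. Each receptor–molecule pair is called responsive (active) if the original authors judged the measured signal statistically different from baseline, and non-responsive (inactive) otherwise. Assay methods varied by source, often transient mammalian cell-line luciferase assays. Recorded details include cell line, G-protein, co-transfected protein and tags.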

O52J3 T77A V128I Q141L = system: O52J3 T77A V128I Q141L
How it was run: as §1

O52K1 A119T A149T = system: O52K1 A119T A149T
How it was run: as §1

O52K1 Q52R = system: O52K1 Q52R
How it was run: as §1

O52L1 = system: O52L1
How it was run: as §1

O52M1 S305R = system: O52M1 S305R
How it was run: as §1

O52N1 R167C F247I = system: O52N1 R167C F247I
How it was run: as §1

O52N2 S249A H264R = system: O52N2 S249A H264R
How it was run: as §1

O52W1 H239R L254Q = system: O52W1 H239R L254Q
How it was run: as §1

O56A3 = system: O56A3
How it was run: as §1

Measured: odorant receptor agonist call

O52K1 Q52R, sequence (as listed by the source, stated change not applied): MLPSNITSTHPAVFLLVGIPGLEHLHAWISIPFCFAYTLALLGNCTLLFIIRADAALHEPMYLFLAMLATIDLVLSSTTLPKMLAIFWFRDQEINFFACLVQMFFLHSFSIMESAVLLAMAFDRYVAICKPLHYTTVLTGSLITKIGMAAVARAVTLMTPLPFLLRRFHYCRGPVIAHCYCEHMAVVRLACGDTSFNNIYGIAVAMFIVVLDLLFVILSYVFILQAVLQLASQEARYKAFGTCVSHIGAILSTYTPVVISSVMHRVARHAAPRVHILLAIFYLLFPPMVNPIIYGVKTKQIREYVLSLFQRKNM
O56A3, sequence (as listed by the source): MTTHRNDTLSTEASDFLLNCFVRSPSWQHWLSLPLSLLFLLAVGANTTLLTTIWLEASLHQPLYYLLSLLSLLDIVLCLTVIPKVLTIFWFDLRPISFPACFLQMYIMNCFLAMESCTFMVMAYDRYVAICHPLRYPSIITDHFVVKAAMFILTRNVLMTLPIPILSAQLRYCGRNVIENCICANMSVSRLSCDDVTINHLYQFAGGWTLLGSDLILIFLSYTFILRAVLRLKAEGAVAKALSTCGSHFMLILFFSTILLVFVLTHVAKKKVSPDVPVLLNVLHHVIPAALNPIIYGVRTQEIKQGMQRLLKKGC
O52M1 S305R, sequence (as listed by the source, stated change not applied): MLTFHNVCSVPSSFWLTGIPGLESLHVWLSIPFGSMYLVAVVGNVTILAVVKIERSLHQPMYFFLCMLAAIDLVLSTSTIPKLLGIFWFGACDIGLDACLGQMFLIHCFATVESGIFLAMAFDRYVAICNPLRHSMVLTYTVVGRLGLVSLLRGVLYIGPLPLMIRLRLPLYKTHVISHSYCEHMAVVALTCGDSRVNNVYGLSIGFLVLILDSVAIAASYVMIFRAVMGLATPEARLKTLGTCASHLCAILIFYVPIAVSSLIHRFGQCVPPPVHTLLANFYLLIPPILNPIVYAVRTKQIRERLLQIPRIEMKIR
O52L1, sequence (as listed by the source): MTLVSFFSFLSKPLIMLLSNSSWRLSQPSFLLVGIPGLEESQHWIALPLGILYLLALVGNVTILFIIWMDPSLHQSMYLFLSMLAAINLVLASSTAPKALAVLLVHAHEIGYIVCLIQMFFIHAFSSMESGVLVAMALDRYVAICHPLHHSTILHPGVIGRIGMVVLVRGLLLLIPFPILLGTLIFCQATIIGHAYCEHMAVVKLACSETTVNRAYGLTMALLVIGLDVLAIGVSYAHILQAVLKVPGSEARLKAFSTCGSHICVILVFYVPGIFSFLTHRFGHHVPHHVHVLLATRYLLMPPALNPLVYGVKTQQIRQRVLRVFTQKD
O52I2 I74L, sequence (as listed by the source, stated change not applied): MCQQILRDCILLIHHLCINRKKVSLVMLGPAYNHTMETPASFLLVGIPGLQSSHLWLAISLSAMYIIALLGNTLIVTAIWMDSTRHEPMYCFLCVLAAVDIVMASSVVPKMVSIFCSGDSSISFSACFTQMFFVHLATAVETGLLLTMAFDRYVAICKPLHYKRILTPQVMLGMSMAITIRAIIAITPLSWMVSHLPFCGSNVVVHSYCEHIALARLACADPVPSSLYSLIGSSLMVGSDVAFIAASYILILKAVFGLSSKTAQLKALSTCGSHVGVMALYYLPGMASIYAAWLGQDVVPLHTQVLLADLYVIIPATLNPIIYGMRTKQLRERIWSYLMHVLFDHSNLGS

C=CCOC(=O)Cc1ccccc1
inactive: O52I2 I74L | O52J3 T77A V128I Q141L | O52K1 A119T A149T | O52K1 Q52R | O52L1 | O52M1 S305R | O52N1 R167C F247I | O52N2 S249A H264R | O52W1 H239R L254Q | O56A3
